Data: ChEMBL document CHEMBL4138147, “Discovery of a fluorescent probe with HDAC6 selective inhibition” (Eur J Med Chem, 2017)
The source made the active and inactive calls. The calls are words filed in the database; no cut-off is given here.

Tests used:
Histone deacetylase 1 = Histone deacetylase 1 (Homo sapiens, UniProt Q13547); experiment: Inhibition of human recombinant full-length HDAC1 (1 to 482 residues) expressed in baculovirus using Boc-Lys(acetyl)-AMC as substrate after 30 mins by fluorescence assay
Sequence of Histone deacetylase 1 (Q13547 whole entry, the tested form may be a part): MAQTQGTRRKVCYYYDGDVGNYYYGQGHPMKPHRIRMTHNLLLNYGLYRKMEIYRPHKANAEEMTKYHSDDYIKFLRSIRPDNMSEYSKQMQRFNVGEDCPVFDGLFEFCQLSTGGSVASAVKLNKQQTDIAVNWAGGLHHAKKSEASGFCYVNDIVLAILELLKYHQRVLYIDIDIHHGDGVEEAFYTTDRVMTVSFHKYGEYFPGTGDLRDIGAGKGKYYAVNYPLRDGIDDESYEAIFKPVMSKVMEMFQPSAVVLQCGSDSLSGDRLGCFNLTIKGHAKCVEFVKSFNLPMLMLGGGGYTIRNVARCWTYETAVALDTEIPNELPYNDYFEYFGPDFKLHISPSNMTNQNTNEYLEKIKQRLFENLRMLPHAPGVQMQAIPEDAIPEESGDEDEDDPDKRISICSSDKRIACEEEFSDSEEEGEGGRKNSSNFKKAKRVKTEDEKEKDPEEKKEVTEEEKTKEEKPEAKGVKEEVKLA

Histone deacetylase 2 = Histone deacetylase 2 (Homo sapiens, UniProt Q92769); experiment: Inhibition of human recombinant full-length C-terminal GST-tagged HDAC2 expressed in baculovirus infected Sf9 cells using Boc-Lys(acetyl)-AMC as substrate after 30 mins by fluorescence assay; type: cell-based
Sequence of Histone deacetylase 2 (Q92769 whole entry): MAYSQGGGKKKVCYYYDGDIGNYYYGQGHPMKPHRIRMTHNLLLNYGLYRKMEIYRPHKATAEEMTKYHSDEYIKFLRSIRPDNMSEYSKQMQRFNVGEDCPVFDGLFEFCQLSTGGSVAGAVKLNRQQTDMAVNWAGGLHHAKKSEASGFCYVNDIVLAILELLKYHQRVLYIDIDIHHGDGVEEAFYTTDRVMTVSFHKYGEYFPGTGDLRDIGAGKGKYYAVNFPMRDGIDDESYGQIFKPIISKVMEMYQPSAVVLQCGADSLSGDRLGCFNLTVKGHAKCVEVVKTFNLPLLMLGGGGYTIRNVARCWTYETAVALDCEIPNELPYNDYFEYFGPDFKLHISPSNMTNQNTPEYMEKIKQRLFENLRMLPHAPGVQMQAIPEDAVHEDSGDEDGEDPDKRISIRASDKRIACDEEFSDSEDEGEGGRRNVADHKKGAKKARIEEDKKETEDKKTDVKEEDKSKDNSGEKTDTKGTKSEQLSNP

Histone deacetylase 3 = Histone deacetylase 3 (Homo sapiens, UniProt O15379); experiment: Inhibition of human recombinant full-length C-terminal GST-tagged HDAC3 expressed in baculovirus infected Sf9 cells using Boc-Lys(acetyl)-AMC as substrate after 30 mins by fluorescence assay
Sequence of Histone deacetylase 3 (O15379 whole entry): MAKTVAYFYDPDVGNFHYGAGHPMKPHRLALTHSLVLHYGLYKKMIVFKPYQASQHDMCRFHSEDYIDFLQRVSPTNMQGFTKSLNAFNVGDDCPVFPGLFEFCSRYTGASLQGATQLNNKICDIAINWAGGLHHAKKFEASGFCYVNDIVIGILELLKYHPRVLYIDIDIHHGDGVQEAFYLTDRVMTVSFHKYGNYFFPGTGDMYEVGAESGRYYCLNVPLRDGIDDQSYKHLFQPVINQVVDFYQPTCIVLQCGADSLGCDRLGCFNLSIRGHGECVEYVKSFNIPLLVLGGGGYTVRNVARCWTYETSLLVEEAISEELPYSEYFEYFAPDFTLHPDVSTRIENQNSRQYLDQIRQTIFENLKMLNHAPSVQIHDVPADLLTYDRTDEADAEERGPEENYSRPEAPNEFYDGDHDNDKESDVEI

[1] = biological target: T1, Protein deacetylase HDAC6 (Homo sapiens, UniProt Q9UBN7); experiment: Inhibition of human recombinant full-length HDAC6 expressed in baculovirus infected Sf9 cells using Boc-Lys(acetyl)-AMC as substrate after 30 mins by fluorescence assay
T1 sequence (Q9UBN7 whole entry): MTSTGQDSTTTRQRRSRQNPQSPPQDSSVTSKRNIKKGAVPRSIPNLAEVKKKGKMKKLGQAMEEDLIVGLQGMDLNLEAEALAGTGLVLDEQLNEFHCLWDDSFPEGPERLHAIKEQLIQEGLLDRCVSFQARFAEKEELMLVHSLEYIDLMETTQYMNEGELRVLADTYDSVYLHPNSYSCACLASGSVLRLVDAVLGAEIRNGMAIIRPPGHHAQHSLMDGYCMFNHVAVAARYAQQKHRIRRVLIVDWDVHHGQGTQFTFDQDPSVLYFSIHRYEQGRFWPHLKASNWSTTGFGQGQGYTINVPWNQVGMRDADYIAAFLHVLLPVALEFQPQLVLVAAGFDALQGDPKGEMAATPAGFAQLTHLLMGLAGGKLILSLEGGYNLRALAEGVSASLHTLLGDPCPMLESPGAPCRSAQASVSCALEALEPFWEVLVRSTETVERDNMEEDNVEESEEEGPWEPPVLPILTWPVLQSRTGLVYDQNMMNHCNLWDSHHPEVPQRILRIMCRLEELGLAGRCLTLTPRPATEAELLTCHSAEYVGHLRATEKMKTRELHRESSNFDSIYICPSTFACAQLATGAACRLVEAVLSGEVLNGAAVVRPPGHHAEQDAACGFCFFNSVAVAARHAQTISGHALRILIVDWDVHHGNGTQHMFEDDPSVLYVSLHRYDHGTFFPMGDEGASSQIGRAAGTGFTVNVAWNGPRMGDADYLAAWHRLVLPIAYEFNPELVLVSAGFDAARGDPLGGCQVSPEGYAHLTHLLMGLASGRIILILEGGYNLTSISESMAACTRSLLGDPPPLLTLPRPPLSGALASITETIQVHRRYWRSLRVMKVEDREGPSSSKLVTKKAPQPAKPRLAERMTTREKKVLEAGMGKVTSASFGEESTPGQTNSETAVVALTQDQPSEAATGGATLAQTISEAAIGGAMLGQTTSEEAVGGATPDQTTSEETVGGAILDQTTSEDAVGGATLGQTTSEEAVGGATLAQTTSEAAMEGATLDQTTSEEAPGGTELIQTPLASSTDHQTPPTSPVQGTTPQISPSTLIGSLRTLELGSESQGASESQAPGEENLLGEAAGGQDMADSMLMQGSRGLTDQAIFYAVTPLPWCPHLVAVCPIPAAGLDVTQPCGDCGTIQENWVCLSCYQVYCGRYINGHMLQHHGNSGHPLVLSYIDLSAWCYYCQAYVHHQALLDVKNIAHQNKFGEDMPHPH

[2] = biological target: T2, Protein deacetylase HDAC6 (Homo sapiens) (UniProt Q9UBN7); experiment: (§1) Binding affinity to HDAC6 in aggresomes of human A549 cells assessed as formation of aggresome-like structures at 2 uM added after 24 hrs pre-treatment with MG132 followed by compound addition measured after 2 hrs by fluorescence staining-based confocal microscopic analysis
T2 sequence (whole entry): T1 sequence (Q9UBN7 whole entry)
Method in brief: (§2)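 A549 cells (DMEM, 10% FBS, 37 °C, 5% CO2) given DMSO or 5 μM MG132 for 24 h, fixed in 4% formaldehyde/PBS 20 min, then stained with 2 μM compound in PBS for 2 h. For antibody co-staining, cells were permeabilized with 0.1% Triton X-100, BSA-blocked, and probed overnight at 4 °C with anti-HDAC6 or anti-ubiquitin antibody plus Alexa 647 secondary before the compound. Confocal imaging: compound ex 405/em 500–600 nm; antibody ex 633/em 650–750 nm.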

[3] = biological target: Histone deacetylase 1/2/3 (Homo sapiens) (UniProt Q13547+O15379+Q92769); conditions: A549, at 500 nM
Histone deacetylase 9 = Histone deacetylase 9 (Homo sapiens, UniProt Q9UKV0); experiment: Inhibition of HDAC9 (unknown origin) using Boc-Lys(acetyl)-AMC as substrate after 30 mins by fluorescence assay
Sequence of Histone deacetylase 9 (Q9UKV0 whole entry, canonical isoform): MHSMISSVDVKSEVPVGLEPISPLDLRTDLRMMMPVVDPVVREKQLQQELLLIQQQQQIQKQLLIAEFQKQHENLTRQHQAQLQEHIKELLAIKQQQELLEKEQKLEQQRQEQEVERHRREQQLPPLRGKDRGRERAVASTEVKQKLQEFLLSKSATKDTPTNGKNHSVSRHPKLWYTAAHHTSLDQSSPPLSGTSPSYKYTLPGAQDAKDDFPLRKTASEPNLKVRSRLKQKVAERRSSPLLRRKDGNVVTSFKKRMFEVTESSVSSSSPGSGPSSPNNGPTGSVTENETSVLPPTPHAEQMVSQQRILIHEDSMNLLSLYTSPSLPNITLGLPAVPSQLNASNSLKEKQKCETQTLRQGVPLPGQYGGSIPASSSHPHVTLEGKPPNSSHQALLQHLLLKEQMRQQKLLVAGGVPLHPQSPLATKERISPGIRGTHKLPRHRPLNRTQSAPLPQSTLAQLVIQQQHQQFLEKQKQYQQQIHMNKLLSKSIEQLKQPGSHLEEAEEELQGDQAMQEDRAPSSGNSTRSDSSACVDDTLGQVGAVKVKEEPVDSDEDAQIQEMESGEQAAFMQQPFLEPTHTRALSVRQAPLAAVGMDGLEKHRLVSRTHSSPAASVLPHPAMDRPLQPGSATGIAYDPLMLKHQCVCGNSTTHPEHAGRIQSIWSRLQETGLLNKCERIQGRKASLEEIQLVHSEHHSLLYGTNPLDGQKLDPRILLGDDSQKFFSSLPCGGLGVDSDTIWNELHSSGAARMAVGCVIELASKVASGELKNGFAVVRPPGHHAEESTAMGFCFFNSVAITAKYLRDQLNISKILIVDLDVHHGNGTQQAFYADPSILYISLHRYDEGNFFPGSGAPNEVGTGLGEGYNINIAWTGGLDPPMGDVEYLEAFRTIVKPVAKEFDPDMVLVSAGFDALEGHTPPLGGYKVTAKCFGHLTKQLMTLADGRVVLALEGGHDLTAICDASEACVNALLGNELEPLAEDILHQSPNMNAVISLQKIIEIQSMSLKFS
Method in brief: (§3)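 The HDAC isoform was incubated with substrate and compound (from a 10% DMSO dilution, 5 μL into a 50 μL reaction) at 37 °C for 30 min. The reaction was stopped with developer containing trypsin and TSA.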

[4] = Drug uptake in human A549 cells assessed as intracellular distribution at 2 uM added after 24 hrs pre-treatment with MG132 followed by compound addition measured after 2 hrs by fluorescence staining-based confocal microscopic analysis; type: ADME, cell-based; conditions: a549, 24 h; method in brief: as §2
Histone deacetylase 7 = biological target: T3, Histone deacetylase 7 (Homo sapiens, UniProt Q8WUI4); experiment: Inhibition of HDAC7 (unknown origin) using Boc-Lys(acetyl)-AMC as substrate after 30 mins by fluorescence assay
T3 sequence (Q8WUI4 whole entry): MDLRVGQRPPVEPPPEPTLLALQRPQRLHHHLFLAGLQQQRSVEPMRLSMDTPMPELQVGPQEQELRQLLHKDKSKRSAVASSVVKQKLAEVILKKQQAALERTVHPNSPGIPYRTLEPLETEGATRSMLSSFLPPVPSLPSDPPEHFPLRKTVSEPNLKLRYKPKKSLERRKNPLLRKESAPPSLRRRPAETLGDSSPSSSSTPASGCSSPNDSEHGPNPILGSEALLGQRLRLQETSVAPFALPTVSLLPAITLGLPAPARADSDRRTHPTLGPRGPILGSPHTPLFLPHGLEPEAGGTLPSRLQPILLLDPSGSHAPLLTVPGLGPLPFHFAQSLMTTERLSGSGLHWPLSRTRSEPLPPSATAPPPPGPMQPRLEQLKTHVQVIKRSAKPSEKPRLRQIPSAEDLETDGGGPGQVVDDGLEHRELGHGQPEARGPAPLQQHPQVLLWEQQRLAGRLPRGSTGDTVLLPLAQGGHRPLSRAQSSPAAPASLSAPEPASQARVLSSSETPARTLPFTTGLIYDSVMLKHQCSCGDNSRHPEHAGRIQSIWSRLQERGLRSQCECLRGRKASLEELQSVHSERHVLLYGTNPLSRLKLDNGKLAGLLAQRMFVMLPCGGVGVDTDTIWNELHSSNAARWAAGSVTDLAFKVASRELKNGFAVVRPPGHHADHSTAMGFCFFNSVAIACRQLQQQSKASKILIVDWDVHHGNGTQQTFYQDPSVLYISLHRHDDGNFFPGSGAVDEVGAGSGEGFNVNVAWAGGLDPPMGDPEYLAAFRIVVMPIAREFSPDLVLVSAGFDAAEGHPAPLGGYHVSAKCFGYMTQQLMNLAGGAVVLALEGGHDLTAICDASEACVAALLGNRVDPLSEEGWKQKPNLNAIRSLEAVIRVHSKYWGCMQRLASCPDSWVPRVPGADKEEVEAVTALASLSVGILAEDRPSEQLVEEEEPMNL

[5] = biological target: T2, Protein deacetylase HDAC6 (Homo sapiens); experiment: as §1, with “induction of co-localization” for “formation”, “structures with polyubiquitin” for “structures”; method in brief: as §2
[6] = Drug uptake in cytoplasm of human A549 cells assessed as diffused staining in cytoplasm at 2 uM added after 24 hrs pre-treatment with DMSO followed by compound addition measured after 2 hrs by fluorescence staining-based confocal microscopic analysis; type: ADME, subcellular; conditions: a549, 24 h; method in brief: as §2
Histone deacetylase 4 = Histone deacetylase 4 (Homo sapiens, UniProt P56524); experiment: Inhibition of HDAC4 (unknown origin) using Boc-Lys(acetyl)-AMC as substrate after 30 mins by fluorescence assay; method in brief: as §3
Sequence of Histone deacetylase 4 (P56524 whole entry): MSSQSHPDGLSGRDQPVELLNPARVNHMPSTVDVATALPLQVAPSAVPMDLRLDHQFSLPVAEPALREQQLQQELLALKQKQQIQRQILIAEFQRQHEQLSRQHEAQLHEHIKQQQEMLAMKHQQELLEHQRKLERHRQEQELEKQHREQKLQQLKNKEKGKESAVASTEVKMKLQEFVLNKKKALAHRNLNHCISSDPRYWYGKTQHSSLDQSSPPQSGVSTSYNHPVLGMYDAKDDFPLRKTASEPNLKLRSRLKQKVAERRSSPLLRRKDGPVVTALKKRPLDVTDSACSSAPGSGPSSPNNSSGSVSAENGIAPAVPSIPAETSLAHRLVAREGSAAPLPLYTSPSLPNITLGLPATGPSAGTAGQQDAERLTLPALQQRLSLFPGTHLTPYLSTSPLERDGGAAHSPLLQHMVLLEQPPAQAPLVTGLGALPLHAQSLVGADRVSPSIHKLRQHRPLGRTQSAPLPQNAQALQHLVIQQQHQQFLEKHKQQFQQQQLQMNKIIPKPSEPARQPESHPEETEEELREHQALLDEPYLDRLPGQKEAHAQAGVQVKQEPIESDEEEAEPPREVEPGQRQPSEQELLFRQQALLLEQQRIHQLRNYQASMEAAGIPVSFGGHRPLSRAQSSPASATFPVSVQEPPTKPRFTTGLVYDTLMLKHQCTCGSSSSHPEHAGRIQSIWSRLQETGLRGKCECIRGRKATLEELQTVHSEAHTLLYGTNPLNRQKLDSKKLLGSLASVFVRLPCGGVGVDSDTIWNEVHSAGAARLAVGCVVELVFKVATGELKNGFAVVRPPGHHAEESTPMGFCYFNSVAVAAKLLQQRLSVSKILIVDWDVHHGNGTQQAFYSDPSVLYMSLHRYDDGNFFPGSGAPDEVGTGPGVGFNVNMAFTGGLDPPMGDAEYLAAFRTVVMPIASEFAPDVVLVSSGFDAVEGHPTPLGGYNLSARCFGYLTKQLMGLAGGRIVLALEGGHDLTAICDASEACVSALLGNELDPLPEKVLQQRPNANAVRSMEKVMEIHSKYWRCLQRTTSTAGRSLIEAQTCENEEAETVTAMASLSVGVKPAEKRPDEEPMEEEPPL

Histone deacetylase 11 = biological target: T4, Histone deacetylase 11 (Homo sapiens, UniProt Q96DB2); experiment: Inhibition of HDAC11 (unknown origin) using Boc-Lys(acetyl)-AMC as substrate after 30 mins by fluorescence assay; method in brief: as §3
T4 sequence (Q96DB2 whole entry): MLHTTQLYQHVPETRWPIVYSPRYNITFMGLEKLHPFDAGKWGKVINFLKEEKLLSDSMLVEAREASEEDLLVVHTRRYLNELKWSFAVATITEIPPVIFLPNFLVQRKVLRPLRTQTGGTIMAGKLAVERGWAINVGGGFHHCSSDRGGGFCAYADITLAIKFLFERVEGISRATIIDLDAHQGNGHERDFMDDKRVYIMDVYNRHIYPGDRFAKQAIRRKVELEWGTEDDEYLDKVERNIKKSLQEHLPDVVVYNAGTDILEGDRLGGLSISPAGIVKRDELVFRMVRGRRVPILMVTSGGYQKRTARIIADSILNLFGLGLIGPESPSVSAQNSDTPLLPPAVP

Histone deacetylase 5 = Histone deacetylase 5 (Homo sapiens, UniProt Q9UQL6); experiment: Inhibition of HDAC5 (unknown origin) using Boc-Lys(acetyl)-AMC as substrate after 30 mins by fluorescence assay; method in brief: as §3
Sequence of Histone deacetylase 5 (Q9UQL6 whole entry): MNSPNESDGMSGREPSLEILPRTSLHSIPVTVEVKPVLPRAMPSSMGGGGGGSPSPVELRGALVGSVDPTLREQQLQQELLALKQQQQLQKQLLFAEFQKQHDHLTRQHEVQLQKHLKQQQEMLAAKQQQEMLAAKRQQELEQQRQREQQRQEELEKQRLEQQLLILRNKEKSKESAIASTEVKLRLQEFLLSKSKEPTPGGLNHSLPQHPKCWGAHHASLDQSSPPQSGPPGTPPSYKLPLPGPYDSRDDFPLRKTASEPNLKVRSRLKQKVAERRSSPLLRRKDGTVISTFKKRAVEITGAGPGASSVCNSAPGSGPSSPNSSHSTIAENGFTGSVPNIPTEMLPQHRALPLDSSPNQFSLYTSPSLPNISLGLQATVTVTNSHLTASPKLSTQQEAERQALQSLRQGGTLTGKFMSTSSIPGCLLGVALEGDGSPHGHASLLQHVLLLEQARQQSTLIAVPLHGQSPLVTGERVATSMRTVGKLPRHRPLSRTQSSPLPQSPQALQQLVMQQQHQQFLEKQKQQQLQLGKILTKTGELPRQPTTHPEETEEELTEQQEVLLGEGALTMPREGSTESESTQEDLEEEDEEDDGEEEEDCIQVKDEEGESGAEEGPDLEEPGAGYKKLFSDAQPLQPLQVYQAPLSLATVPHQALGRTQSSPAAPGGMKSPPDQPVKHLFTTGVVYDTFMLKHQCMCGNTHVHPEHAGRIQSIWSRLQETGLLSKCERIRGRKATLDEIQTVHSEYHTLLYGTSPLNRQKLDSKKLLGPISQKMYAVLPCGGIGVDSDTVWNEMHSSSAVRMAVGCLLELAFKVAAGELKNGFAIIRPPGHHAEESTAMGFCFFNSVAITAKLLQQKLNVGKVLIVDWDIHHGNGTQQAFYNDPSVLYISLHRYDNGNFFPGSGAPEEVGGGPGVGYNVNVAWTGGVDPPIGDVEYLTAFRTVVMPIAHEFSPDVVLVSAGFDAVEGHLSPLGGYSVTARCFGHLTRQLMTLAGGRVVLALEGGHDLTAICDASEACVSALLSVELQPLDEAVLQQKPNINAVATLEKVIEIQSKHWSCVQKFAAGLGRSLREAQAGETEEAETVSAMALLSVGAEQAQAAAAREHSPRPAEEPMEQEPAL

Histone deacetylase 8 = biological target: T5, Histone deacetylase 8 (Homo sapiens, UniProt Q9BY41); experiment: Inhibition of HDAC8 (unknown origin) using Boc-Lys(acetyl)-AMC as substrate after 30 mins by fluorescence assay; method in brief: as §3
T5 sequence (Q9BY41 whole entry): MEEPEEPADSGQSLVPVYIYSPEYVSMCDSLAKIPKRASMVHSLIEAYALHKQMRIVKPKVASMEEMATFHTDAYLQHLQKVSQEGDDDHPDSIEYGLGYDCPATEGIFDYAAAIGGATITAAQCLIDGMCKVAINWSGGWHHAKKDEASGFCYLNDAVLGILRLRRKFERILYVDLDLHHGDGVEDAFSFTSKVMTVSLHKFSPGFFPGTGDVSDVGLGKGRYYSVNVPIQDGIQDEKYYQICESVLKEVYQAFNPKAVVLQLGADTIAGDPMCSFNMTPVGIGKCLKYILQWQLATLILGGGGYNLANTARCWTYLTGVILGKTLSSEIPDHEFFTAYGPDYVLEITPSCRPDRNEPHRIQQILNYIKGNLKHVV

[7] = biological target: T6, Polyamine deacetylase HDAC10 (Homo sapiens, UniProt Q969S8); experiment: Inhibition of HDAC10 (unknown origin) using Boc-Lys(acetyl)-AMC as substrate after 30 mins by fluorescence assay; method in brief: as §3
T6 sequence (Q969S8 whole entry): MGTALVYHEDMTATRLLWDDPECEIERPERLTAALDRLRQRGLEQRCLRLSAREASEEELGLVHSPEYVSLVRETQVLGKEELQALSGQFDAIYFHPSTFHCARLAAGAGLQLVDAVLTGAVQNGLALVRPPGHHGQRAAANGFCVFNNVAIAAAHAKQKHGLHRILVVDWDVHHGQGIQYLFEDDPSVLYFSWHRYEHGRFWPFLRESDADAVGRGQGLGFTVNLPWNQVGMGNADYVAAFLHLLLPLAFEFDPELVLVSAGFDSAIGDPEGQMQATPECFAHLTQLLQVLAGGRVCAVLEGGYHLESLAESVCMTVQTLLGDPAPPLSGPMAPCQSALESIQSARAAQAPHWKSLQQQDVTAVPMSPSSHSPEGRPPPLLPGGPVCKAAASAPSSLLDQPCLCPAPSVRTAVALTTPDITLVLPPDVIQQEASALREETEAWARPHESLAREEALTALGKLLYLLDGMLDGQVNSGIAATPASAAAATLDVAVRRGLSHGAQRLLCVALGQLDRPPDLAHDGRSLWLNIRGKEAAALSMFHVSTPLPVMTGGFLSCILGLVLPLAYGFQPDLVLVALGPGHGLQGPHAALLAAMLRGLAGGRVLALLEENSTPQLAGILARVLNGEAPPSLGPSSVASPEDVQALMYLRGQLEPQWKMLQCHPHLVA

[8] = biological target: T2, Protein deacetylase HDAC6 (Homo sapiens); experiment: Binding affinity to HDAC6 in aggresomes of human A549 cells assessed as relocation of compound to single bright juxtanuclear structure at 2 uM added after 24 hrs pre-treatment with MG132 followed by compound addition measured after 2 hrs by fluorescence staining-based confocal microscopic analysis; method in brief: as §2

Compound | IC50 (Histone deacetylase 1) [nM] | IC50 (Histone deacetylase 2) [nM] | IC50 (Histone deacetylase 3) [nM] | IC50 [1] [nM] | Activity [2] | inhibition [3] | IC50 (Histone deacetylase 9) [nM] | Drug uptake [4] | IC50 (Histone deacetylase 7) [nM] | Activity [5] | Drug uptake [6] | IC50 (Histone deacetylase 4) [nM] | IC50 (Histone deacetylase 11) [nM] | IC50 (Histone deacetylase 5) [nM] | IC50 (Histone deacetylase 8) [nM] | IC50 [7] [nM] | Activity [8]
O=C(NO)c1ccc(CN2C(=O)c3cccc4c(N5CCOCC5)ccc(c34)C2=O)cc1 | 36.2 | 98.8 | 11.1 | 2.7 | inactive | Active |  |  |  |  |  |  |  |  |  |  | 
O=C(CCCCCN1C(=O)c2cccc3c(N4CCOCC4)ccc(c23)C1=O)NO | 5.25 | 25.6 | 2.65 | 0.65 | inactive |  |  |  |  |  |  |  |  |  |  |  | 
O=C(NO)c1ccc(CCN2C(=O)c3cccc4c(N5CCOCC5)ccc(c34)C2=O)cc1 | > 20000 | > 100000 | > 30000 | 139 | Active | inactive | > 30000 | Active | > 100000 | Active | Active | > 100000 | > 10000 | > 100000 | 3050 | 1870 | Active
